# Results reported in ChEMBL document CHEMBL1255228 (J Med Chem, 2010).
# Assays:
# Cannabinoid receptor 1 = Cannabinoid receptor 1 (Rattus norvegicus, UniProt P20272); experiment: Displacement of [3H]CP55940 from rat brain CB1 receptor
# Cannabinoid receptor 2 [1] = molecular target: Cannabinoid receptor 2 (Mus musculus, UniProt P47936); experiment: Displacement of [3H]CP55940 from mouse spleen CB2 receptor; assay type: tissue-based
# Cannabinoid receptor 2 [2] = molecular target: Cannabinoid receptor 2 (Homo sapiens, UniProt P34972); experiment: Displacement of [3H]CP55940 from human CB2 receptor expressed in HEK293 cells; assay type: cell-based
# Rattus norvegicus [3] = experiment: Antinociceptive activity in sc dosed Sprague-Dawley rat assessed as thermal-stimulus induced tail flick latency after 120 mins; assay type: functional; settings: 2 h
# Method in brief: (§1)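 Female Sprague-Dawley rats (200–350 g, n=5-6/group), tested repeatedly with ≥3 days between sessions. Drug given s.c. (1.0 ml/kg) in 20% ethanol/20% alkamuls/60% saline diluted with saline; morphine in saline. Lamp set for 2–3 sec baseline, 6.0 sec cut-off; two baselines at 10 min intervals; latency read at 30, 60, 120, 180, 360 min. Expressed as %MPE.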
# Rattus norvegicus [4] = experiment: Antinociceptive activity in Sprague-Dawley rat assessed as reduction in heat-induced tail flick latency at 0.1 mg/kg, sc after 120 mins; assay type: functional; set-up: scale not given: the % may be the effect or the level left; settings: route subcutaneous; method in brief: as §1
# Rattus norvegicus [5] = species on record: Rattus norvegicus; experiment: Antinociceptive activity in Sprague-Dawley rat assessed as reduction in heat-induced tail flick latency; assay type: functional; set-up: scale not given: the % may be the effect or the level left; method in brief: as §1
# Cannabinoid receptor 1, sequence (P20272 whole entry): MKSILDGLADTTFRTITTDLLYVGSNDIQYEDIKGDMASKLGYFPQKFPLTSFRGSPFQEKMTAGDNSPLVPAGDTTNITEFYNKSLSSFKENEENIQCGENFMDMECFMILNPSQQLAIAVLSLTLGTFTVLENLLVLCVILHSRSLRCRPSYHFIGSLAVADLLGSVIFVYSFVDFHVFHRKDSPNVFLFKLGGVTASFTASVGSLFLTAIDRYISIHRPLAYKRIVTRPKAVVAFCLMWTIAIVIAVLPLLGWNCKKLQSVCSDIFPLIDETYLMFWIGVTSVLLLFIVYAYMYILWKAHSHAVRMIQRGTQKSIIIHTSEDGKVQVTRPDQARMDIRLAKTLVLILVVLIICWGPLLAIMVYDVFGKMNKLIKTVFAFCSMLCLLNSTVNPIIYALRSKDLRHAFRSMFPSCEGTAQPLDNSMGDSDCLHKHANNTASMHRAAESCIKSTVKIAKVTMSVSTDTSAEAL
# Cannabinoid receptor 2 (Mus musculus, UniProt P47936), sequence (P47936 whole entry): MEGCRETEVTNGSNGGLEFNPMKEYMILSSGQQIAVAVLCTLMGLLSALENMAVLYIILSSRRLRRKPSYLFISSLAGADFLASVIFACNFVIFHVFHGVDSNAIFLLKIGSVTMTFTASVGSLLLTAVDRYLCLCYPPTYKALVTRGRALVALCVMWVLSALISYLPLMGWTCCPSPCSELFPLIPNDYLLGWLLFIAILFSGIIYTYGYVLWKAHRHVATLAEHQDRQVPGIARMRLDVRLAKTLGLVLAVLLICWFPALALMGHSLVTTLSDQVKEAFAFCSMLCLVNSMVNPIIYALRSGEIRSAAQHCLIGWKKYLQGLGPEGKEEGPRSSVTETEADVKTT
# Cannabinoid receptor 2 (Homo sapiens, UniProt P34972), sequence (P34972 whole entry): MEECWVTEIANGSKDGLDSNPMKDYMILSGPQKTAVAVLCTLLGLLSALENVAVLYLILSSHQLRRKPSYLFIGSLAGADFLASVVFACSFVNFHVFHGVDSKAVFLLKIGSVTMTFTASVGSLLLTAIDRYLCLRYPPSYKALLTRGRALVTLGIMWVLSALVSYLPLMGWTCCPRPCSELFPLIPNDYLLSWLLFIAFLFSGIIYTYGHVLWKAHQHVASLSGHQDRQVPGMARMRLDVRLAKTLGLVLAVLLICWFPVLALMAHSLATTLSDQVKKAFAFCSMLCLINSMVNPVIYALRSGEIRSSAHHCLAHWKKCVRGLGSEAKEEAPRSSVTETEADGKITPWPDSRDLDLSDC
Structure (SMILES),Ki (Cannabinoid receptor 1) [nM],Ki (Cannabinoid receptor 2 [1]) [nM],Ki (Cannabinoid receptor 2 [2]) [nM],ED50 (Rattus norvegicus [3]) [mg/kg],Activity (Rattus norvegicus [4]) [%],Activity (Rattus norvegicus [5]) [%]
CCCCCCC1(c2cc(O)c3c(c2)OC(C)(C)[C@@H]2CCC(=O)C[C@@H]32)CCCC1,1.76,0.97,3.34,–,–,–
CCCCCc1cc(O)c2c(c1)OC(C)(C)[C@@H]1CCC(=O)C[C@@H]21,333,265,–,–,–,–
CCCCCCC1(c2cc(O)c3c(c2)OC(C)(C)[C@@H]2CCC(=O)C[C@@H]32)CCC1,0.84,13.7,11.9,–,–,–
CC1(C)Oc2cc(C3(CCCCCBr)CCC3)cc(O)c2[C@@H]2CC(=O)CC[C@H]21,2.33,7.56,5.88,–,–,–
CC1(C)Oc2cc(C3(CCCCCBr)CCC3)cc(O)c2[C@@H]2C[C@H](O)CC[C@H]21,1.37,–,–,–,–,–
CCCCCCC(C)(C)c1cc(O)c2c(c1)OC(C)(C)[C@@H]1CCC(=O)C[C@@H]21 [NABILONE],2.2,1.8,–,–,–,–
CC1(C)Oc2cc(C3(CCCCC#N)CCCC3)cc(O)c2[C@@H]2CC(=O)CC[C@H]21,3.14,2.78,–,–,–,–
CCCC/C=C\C1(c2cc(O)c3c(c2)OC(C)(C)[C@@H]2CCC(=O)C[C@@H]32)CCC1,1.13,12,15.1,–,–,–
CC1(C)Oc2cc(C3(CCCCBr)CCCC3)cc(O)c2[C@@H]2CC(=O)CC[C@H]21,13.1,13.9,–,–,–,–
CC1(C)Oc2cc(C3(CCCCCBr)CCCC3)cc(O)c2[C@@H]2CC(=O)CC[C@H]21,1.03,2.59,1.32,–,–,–
CC1(C)Oc2cc(C3(CCCCCCBr)CCCC3)cc(O)c2[C@@H]2CC(=O)CC[C@H]21,4.96,1.6,3.02,–,–,–
CCCCCCC1(c2cc(O)c3c(c2)OC(C)(C)[C@@H]2CCC(=O)C[C@@H]32)SCCS1,6.57,42.3,32.6,–,–,–
CCCCCCC1(c2cc(O)c3c(c2)OC(C)(C)[C@@H]2CC[C@@H](O)C[C@@H]32)CCC1,0.16,4.21,5.13,0.026,–,–
Cc1c(C(=O)NN2CCCCC2)nn(-c2ccc(Cl)cc2Cl)c1-c1ccc(Cl)cc1 [RIMONABANT],–,–,–,–,85.4,48
CCCC/C=C\C1(c2cc(O)c3c(c2)OC(C)(C)[C@@H]2CCC(=O)C[C@@H]32)CCCC1,1.23,5.25,7.02,–,–,–
CC1(C)Oc2cc(C3(CCCCCBr)CCC3)cc(O)c2[C@@H]2C[C@@H](O)CC[C@H]21,1.5,–,–,–,–,–
